Data set [1] in a line: Saturated solubility of DOX in PBS. Format: physicochemical. Conditions: phosphate-buffered saline (PBS), pH 7.2, aqueous buffer.
Data set [2] is described as follows: In vivo imaging of DiR-loaded micelles. Conditions: nude mice, free dye (not shown). The method, boiled down:
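DiR physically entrapped in CS-SA micelles. Anesthetized nude mice were dosed via tail vein at 25 mg CS-SA/kg. Whole-body fluorescence was imaged at set time points after injection. The brain was excised 0.5 h post-injection for ex vivo fluorescence imaging, with a blank brain as negative control.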

A short description of data set [3]: Brain distribution of DOX after iv injection. It is filed as in vivo. Conditions: ICR mice, iv 2.5 mg DOX/kg.

≈ marks a conversion by molar mass, not a printed value. Entries after “also recorded” stand apart in the source; their conditions may differ.

As to `COc1cccc2c1C(=O)c1c(O)c3c(c(O)c1C2=O)C[C@@](O)(C(=O)CO)C[C@@H]3O[C@H]1C[C@H](N)[C@H](O)[C@H](C)O1` [DOX, Doxorubicin], the solubility in data set [1] amounted to 76 µg/mL (≈ 140 µM).

With `CCCCCCCCCCCCCCCCCCN1/C(=C/C=C/C=C/C=C/C2=[N+](CCCCCCCCCCCCCCCCCC)c3ccccc3C2(C)C)C(C)(C)c2ccccc21.[I-]` [DiR], the fluorescence in brain result in data set [2] is “fluorescence was not seen in brain”.

For `COc1cccc2c1C(=O)c1c(O)c3c(c(O)c1C2=O)C[C@@](O)(C(=O)CO)C[C@@H]3O[C@H]1C[C@H](N)[C@H](O)[C@H](C)O1.Cl` [DOX · HCl, DOX hydrochloride], the “drug detection in brain” value in data set [3] is listed as “not detected in brain; also recorded: no drug signal was detected in brain”.

These data come from PMC3396390 (International Journal of Nanomedicine, 2012).
